# Assays:
# [1] = Phase I dose escalation: dose limiting toxicities, MTD and CTCAE 3.0 toxicities; assay type: in vivo, human
# Outline: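 Adults (>18 y) had refractory solid tumors, ECOG ≤2 and adequate marrow, hepatic and renal function. Test compound in 5% dextrose (0.05–0.5 mg/mL) was given as a 1-h IV infusion daily × 5 every 21 days, within 4 h of reconstitution. Premedication was oral dexamethasone, ondansetron, loratadine, famotidine and diphenhydramine. […] DLTs were assessed in cycle 1 by CTCAE v3.0. MTD was the level below that giving DLT in ≥2 patients.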
# [2] = system: refractory solid malignancies; experiment: Tumor response per RECIST v1.0; assay type: in vivo, human
# CYP3A4 = conditions: in-vitro data; cited from earlier work
# [3] = Exposure-toxicity relationship, sigmoid E-max model; assay type: in vivo, human
# Outline: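 Patients received a 1-h IV infusion of test compound daily × 5 every 21 days. Toxicity measure was the cycle 1 nadir of ANC and platelets, expressed as % decrease. Exposure metrics were total test compound AUC (day 1, cycle 1) and administered daily dosage level. Total rather than lactone parameters were used.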
# [4] = CTCAE related toxicities, Gastrointestinal
# [5] = CTCAE related toxicities, Hemorrhage/bleeding
# [6] = CTCAE related toxicities, Infection
# [7] = CTCAE related toxicities, Metabolic/laboratory
# [8] = CTCAE related toxicities, Musculoskeletal
# [9] = CTCAE related toxicities, Neurology
# [10] = CTCAE related toxicities, Pulmonary
# [11] = cycle 1, all patients, sigmoid E-max model
# [12] = total AR-67 AUC day 1 of cycle 1, sigmoid E-max model
smiles,measurement,setting,value
"CC[C@@]1(O)C(=O)OCc2c1cc1n(c2=O)Cc2c-1nc1ccc(O)cc1c2[Si](C)(C)C(C)(C)C [AR-67, 7-t-butyldimethylsilyl-10-hydroxycamptothecin]","Mucositis/stomatitis, Total",[1]; [4],2
same,"Nausea, Grade 2",[1]; [4],0
same,"Nausea, Grade 3",[1]; [4],0
same,"Nausea, Grade 4",[1]; [4],0
same,"Hemorrhage, GI - Duodenum, Grade 1",[1]; [5],0
same,"Hemorrhage, GI - Duodenum, Grade 2",[1]; [5],0
same,"Hemorrhage, GI - Duodenum, Grade 3",[1]; [5],1
same,"Hemorrhage, GI - Duodenum, Grade 4",[1]; [5],0
same,"Hemorrhage, GI - Duodenum, Total",[1]; [5],1
same,"Febrile neutropenia, Grade 1",[1]; [6],0
same,"Febrile neutropenia, Grade 2",[1]; [6],0
same,"Febrile neutropenia, Grade 3",[1]; [6],1
same,"Febrile neutropenia, Grade 4",[1]; [6],2
same,"Febrile neutropenia, Total",[1]; [6],3
same,"Infection - ANC grade 0–2, Grade 1",[1]; [6],3
same,"Infection - ANC grade 0–2, Grade 2",[1]; [6],4
same,"Infection - ANC grade 0–2, Grade 3",[1]; [6],0
same,"Infection - ANC grade 0–2, Grade 4",[1]; [6],2
same,"Infection - ANC grade 0–2, Total",[1]; [6],9
same,"Infection with unknown ANC, Grade 1",[1]; [6],2
same,"Infection with unknown ANC, Grade 2",[1]; [6],1
same,"Infection with unknown ANC, Grade 3",[1]; [6],0
same,"Infection with unknown ANC, Grade 4",[1]; [6],0
same,"Infection with unknown ANC, Total",[1]; [6],3
same,"ALT, SGPT, Alkaline Phosphatase, Grade 1",[1]; [7],8
same,"ALT, SGPT, Alkaline Phosphatase, Grade 2",[1]; [7],0
same,"ALT, SGPT, Alkaline Phosphatase, Grade 3",[1]; [7],0
same,"ALT, SGPT, Alkaline Phosphatase, Grade 4",[1]; [7],0
same,"ALT, SGPT, Alkaline Phosphatase, Total",[1]; [7],8
same,"Electrolyte abnormalities, Grade 1",[1]; [7],8
same,"Electrolyte abnormalities, Grade 2",[1]; [7],0
same,"Electrolyte abnormalities, Grade 3",[1]; [7],0
same,"Electrolyte abnormalities, Grade 4",[1]; [7],0
same,"Electrolyte abnormalities, Total",[1]; [7],8
same,"Extremity-lower (gait/walking), Grade 1",[1]; [8],1
same,"Extremity-lower (gait/walking), Grade 2",[1]; [8],0
same,"Extremity-lower (gait/walking), Grade 3",[1]; [8],0
same,"Extremity-lower (gait/walking), Grade 4",[1]; [8],0
same,"Extremity-lower (gait/walking), Total",[1]; [8],1
same,"Muscle weakness – Lower extremity, Grade 1",[1]; [8],0
same,"Muscle weakness – Lower extremity, Grade 2",[1]; [8],3
same,"Muscle weakness – Lower extremity, Grade 3",[1]; [8],1
same,"Muscle weakness – Lower extremity, Grade 4",[1]; [8],0
same,"Muscle weakness – Lower extremity, Total",[1]; [8],4
same,"Dizziness, Grade 1",[1]; [9],0
same,"Dizziness, Grade 2",[1]; [9],1
same,"Dizziness, Grade 3",[1]; [9],0
same,"Dizziness, Grade 4",[1]; [9],0
same,"Dizziness, Total",[1]; [9],1
same,"Neuropathy: sensory, Grade 1",[1]; [9],1
same,"Neuropathy: sensory, Grade 2",[1]; [9],0
same,"Neuropathy: sensory, Grade 3",[1]; [9],0
same,"Neuropathy: sensory, Grade 4",[1]; [9],0
same,"Neuropathy: sensory, Total",[1]; [9],1
same,"Dyspnea, Grade 1",[1]; [10],1
same,"Dyspnea, Grade 2",[1]; [10],0
same,"Dyspnea, Grade 3",[1]; [10],0
same,"Dyspnea, Grade 4",[1]; [10],0
same,"Dyspnea, Total",[1]; [10],1
same,"Hiccoughs (hiccups, singultus), Grade 1",[1]; [10],2
same,"Hiccoughs (hiccups, singultus), Grade 2",[1]; [10],1
same,"Hiccoughs (hiccups, singultus), Grade 3",[1]; [10],0
same,"Hiccoughs (hiccups, singultus), Grade 4",[1]; [10],0
same,"Hiccoughs (hiccups, singultus), Total",[1]; [10],3
same,DLT per Cohort,"[1]; Level 5.5, 7.5 mg/m2/day daily × 5, n=7, cycle 1",one of seven
same,DLT per Cohort,"[1]; Level 6, 8.9 mg/m2/day daily × 5, n=4, cycle 1",two of four
same,Day of ANC and platelet nadir,"[1]; MTD level, cycle 1, recovered prior to day 22",10 to 14 days
same,maximum tolerated dosage (MTD),"[1]; iv over 1 hour daily × 5, every 21 days",7.5 mg/m^2/day
same,Patients with dose limiting toxicities,"[1]; of 26 patients, 9 dosage levels",5 patients
same,recommended phase II dosage,[1]; ×5 q 21 days,7.5 mg/m^2/day
same,subjects with stable disease,[2]; 22 subjects evaluable,Four
same,duration of prolonged partial response,[2]; one patient,> 16 months
same,response per RECIST v1.0,"[2]; one subject, squamous cell carcinoma of the lung (NSCLC), dosage level 5.5, ten cycles",prolonged partial response
same,time after end of cycle 10 with partial response maintained,"[2]; recurrent NSCLC patient, 10 cycles, as of this writing",≥ 7 months
same,substrate for CYP3A4,CYP3A4,is a substrate
same,dosage level ED50 (95% CI) for % decrease in ANC,[3]; [11],6.1 (4.3 – 8.7) mg/m^2
same,dosage level ED50 (95% CI) for % decrease in platelets,[3]; [11],4.9 (3.2 – 7.6) mg/m^2
same,AUC ED50 (95% CI) for % decrease in ANC,[3]; [12],323.6 (231.9 – 451.6) hr*ng/mL
same,AUC ED50 (95% CI) for % decrease in platelets,[3]; [12],364.2 (249.4 – 531.9) hr*ng/mL
